Source: ChEMBL document CHEMBL4513216, “Probing the Open Global Health Chemical Diversity Library for Multistage-Active Starting Points for Next-Generation Antimalarials” (ACS Infect Dis, 2020)

Assay: Toxicity liver stage against HepG2, at 10uM
Type: cell-based
Design: test concentration 10 uM, cell line HepG2-A16-CD81EGFP
Details: human, HepG2-A16-CD81EGFP cells; read-out: INHIBITION
Outline: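 Uninfected HepG2-A16-CD81EGFP cells, 3 × 10^3 per well, 1536-well, plated on prespotted compound at 10 μM final, parasite-free screening media added to match infected plates; puromycin 10 μM positive, DMSO 0.5% negative; run in parallel with 48 h PbLuc assay at 37 °C, 5% CO2; viability by CellTiter-Glo luminescence, normalized to controls.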

`COC(=O)c1ccc(Cn2nc(C)cc2C)cc1` gave a cytotoxicity at 10 µM of 10.8%.
`COC(=O)[C@H]1CN(C(C)=O)CCN1C(C)=O` gave a cytotoxicity at 10 µM of -3.31%.
For `COC(=O)c1cccc2nc([C@H]3CCN(Cc4ccccc4F)C3)oc12`, the cytotoxicity at 10 µM was -5.46%.
For `Cc1cccc(O[C@H]2COCCN(Cc3sc(C)nc3C)C2)n1`, the cytotoxicity at 10 µM was -1.5%.
Molecule `CCOCCNC(=O)c1cccnc1Sc1cc(OC)ccc1OC` has a cytotoxicity at 10 µM of 0.354%.
In the case of `CN1CCN(C(=O)c2cc3sccc3n2Cc2ccccc2F)CC1`, the cytotoxicity at 10 µM is reported as 1.94%.
`Cc1cc(=O)n(CCNC(=O)c2ccccc2Cl)cn1` showed a cytotoxicity at 10 µM of -5.07%.
`CNC(=O)c1nc2c(s1)CCN(C(=O)c1ccc(OC)cc1)CC2` showed a cytotoxicity at 10 µM of 0.428%.
`COCc1ncn2c1CN(S(=O)(=O)c1cccc(F)c1)CC2` gave a cytotoxicity at 10 µM of 4.06%.
`O=C(NCCCN1CCCC1=O)c1nc(-c2ccc3[nH]ccc3c2)no1` showed a cytotoxicity at 10 µM of -3.43%.
`O=C1CCC2(CCCN(c3ncc(F)cn3)CC2)N1CC1CC1` (stereo not given) gave a cytotoxicity at 10 µM of -0.291%.
Work on `CCn1cc(C(=O)N2CCOCC2)cn1` yielded a cytotoxicity at 10 µM of 0.805%.
With `O=C(Nc1cc(-c2cccnc2)no1)C1CCCCC1` the cytotoxicity at 10 µM was 0.171%.
With `CNc1ncc(CN(C)CCN2CCCCC2)cn1` the cytotoxicity at 10 µM was 17.7%.
`Cn1cc(C2CCCN2C(=O)c2cnc(-c3ccccn3)s2)cn1` (stereo not given) gave a cytotoxicity at 10 µM of -8.1%.
Work on `COc1ccc(OCCN(C)S(=O)(=O)N2CCOCC2)cc1` yielded a cytotoxicity at 10 µM of 3.11%.
`CCS(=O)(=O)CCSc1ccc(Br)cc1` showed a cytotoxicity at 10 µM of -7%.
In the case of `CN(Cc1cc(Br)cn1C)C(=O)c1cccnc1`, the cytotoxicity at 10 µM is reported as -5.95%.
Work on `Cc1nc(CN2CCCN(C(=O)c3cccn3C)CC2)cs1` yielded a cytotoxicity at 10 µM of -2.06%.
Work on `CCc1n[nH]c(NC(=O)c2ccc(Cl)cn2)c1Br` yielded a cytotoxicity at 10 µM of -5.37%.
`CCCN(Cc1ccccc1O)S(=O)(=O)N(C)CC` gave a cytotoxicity at 10 µM of 10.2%.
Work on `Cc1nn(C)c(C)c1C1CCCN1CCCC#N` (stereo not given) yielded a cytotoxicity at 10 µM of -0.699%.
`COCCC(=O)N1CCC(Nc2ncc(Br)cn2)CC1` showed a cytotoxicity at 10 µM of -2.46%.
With `COc1cc(C(C)=O)ccc1OCC(=O)N(CC(C)C#N)C1CC1` (stereo not given) the cytotoxicity at 10 µM was -2.45%.
With `O=C(NCC(O)c1ccc(F)cc1F)c1ccccc1F` (stereo not given) the cytotoxicity at 10 µM was 13.9%.
Work on `CCc1ncncc1C(=O)NCCNC(=O)c1ccc(C)c(F)c1` yielded a cytotoxicity at 10 µM of 7.67%.
Molecule `CN(CC(N)=O)Cc1ccc(F)cc1Cl` has a cytotoxicity at 10 µM of -3.53%.
Work on `CC(C)c1cc(NC(=O)CN2CCc3nn(C)c(=O)cc3C2)on1` yielded a cytotoxicity at 10 µM of -4.44%.
`COc1ccc(NC(=O)N(CCO)Cc2ccsc2)cc1` gave a cytotoxicity at 10 µM of 1.37%.
In the case of `CCCc1cc(N2CCCC2Cn2cc(C)cn2)n2ncnc2n1` (stereo not given), the cytotoxicity at 10 µM is reported as 3.04%.
Work on `NS(=O)(=O)CCN1CCOC(c2ccsc2)C1` (stereo not given) yielded a cytotoxicity at 10 µM of 5.31%.
Molecule `Cc1cc(C)c2c(c1)C(NC(=O)CSCc1ccncc1)CCO2` (stereo not given) has a cytotoxicity at 10 µM of 4.17%.
`Cc1ncc(COc2ccc(N(C)S(C)(=O)=O)cc2)s1` showed a cytotoxicity at 10 µM of 5.89%.
In the case of `COc1ccc(C(C)Nc2ncc(C(N)=O)cc2Cl)cc1OC` (stereo not given), the cytotoxicity at 10 µM is reported as 3.54%.
`CN(C)CCN(C)C(=O)Nc1cc(F)cc(N2CCCC2)c1` gave a cytotoxicity at 10 µM of -2.22%.
With `CC(C#N)NS(=O)(=O)c1ccc2c(c1)N(C)CCC2` (stereo not given) the cytotoxicity at 10 µM was -4.28%.
Molecule `Cc1nc(-c2ccsc2)ccc1C(=O)O` has a cytotoxicity at 10 µM of -13.8%.
In the case of `CCc1nnc(CNC(=O)CCC2CCCN(C)C2)s1` (stereo not given), the cytotoxicity at 10 µM is reported as -148%.
For `CCc1nc(NC(=O)NCCc2cscn2)nn1C`, the cytotoxicity at 10 µM was 2.31%.
Work on `CN(Cc1cc(-c2cccnc2)no1)C(=O)C1CCCN1S(C)(=O)=O` (stereo not given) yielded a cytotoxicity at 10 µM of -2.54%.
With `CCCn1ccnc1CN1CCCC(O)(CN2CCCC2)C1` (stereo not given) the cytotoxicity at 10 µM was -2.69%.
For `COc1ccc(CN2CCN(c3nccnc3OC)CC2=O)cc1`, the cytotoxicity at 10 µM was 2.82%.
Molecule `CCc1cc(N2CCC(F)(F)CC2)n2nc(C)c(C)c2n1` has a cytotoxicity at 10 µM of -6.42%.
In the case of `Cc1[nH]nc(CCC(=O)NCC2CCN(C3CCCCC3)C2)c1C` (stereo not given), the cytotoxicity at 10 µM is reported as -5.08%.
For `COc1cccc(CN2CCC(O)(c3ccc(C)cn3)CC2)c1OC`, the cytotoxicity at 10 µM was -107%.
For `CCCn1cc(NC(=O)c2cccc(CN3CC=CC3)c2)nn1`, the cytotoxicity at 10 µM was -147%.
In the case of `CCC(=O)N1CCc2[nH]cnc2C12CCN(C1CCOCC1)CC2`, the cytotoxicity at 10 µM is reported as -6.47%.
Work on `CC(NC(=O)c1cc2n(n1)CCCN(C(C)C)C2)c1cn2ccsc2n1` (stereo not given) yielded a cytotoxicity at 10 µM of -3.39%.
`CC(C)c1ccc(CN2CCCC3(CC2)CN(C)C(=O)O3)cc1` (stereo not given) gave a cytotoxicity at 10 µM of -3.44%.
`CSCC[C@H](NC(C)=O)c1nc(Cc2ccccc2)n[nH]1` gave a cytotoxicity at 10 µM of 5.06%.
Work on `Cc1nc(CN2CCN(C(=O)COc3c(C)ccc(C)c3C)CC2)no1` yielded a cytotoxicity at 10 µM of -1.4%.
For `Cc1cccc2[nH]c(C3CCCN3Cc3ccc(CO)o3)nc12` (stereo not given), the cytotoxicity at 10 µM was 10.3%.
`NC(=O)CCN1CCc2onc(-c3ccccc3F)c2C1` showed a cytotoxicity at 10 µM of 5.21%.
For `Cc1ccc2cc(CN(C)Cc3nccs3)c(=O)[nH]c2c1`, the cytotoxicity at 10 µM was 2.91%.
For `COc1nccnc1N1CCCC2(C1)C(=O)N(C)c1ccccc12` (stereo not given), the cytotoxicity at 10 µM was -6.47%.
For `O=C(CCCc1ccc(Cl)cc1)N1CCN(C(=O)c2ccc[nH]2)CC1`, the cytotoxicity at 10 µM was 10.7%.
Work on `CN(CCN1CCCCCC1)C(=O)c1cc(CN2CCC(O)CC2)on1` yielded a cytotoxicity at 10 µM of -17.5%.
Molecule `CC(C)CN1CCC(c2nc3c([nH]2)CC(C)(C)CNC3=O)C1` (stereo not given) has a cytotoxicity at 10 µM of -10.6%.
`CCOCC(O)CN1CCN(C(=O)c2ccc(OC)cc2)CC1` (stereo not given) gave a cytotoxicity at 10 µM of 5.22%.
`Cc1nn(CC(C)C)c(N(C)C)c1CNCc1ccc(CO)c(F)c1` showed a cytotoxicity at 10 µM of -14.4%.
`COCC(=O)NC(C)c1cccc(Br)c1` (stereo not given) showed a cytotoxicity at 10 µM of -8.13%.
Work on `CCC(C)NC(=O)CS(=O)(=O)Cc1cc(Cl)c2c(c1)OCCCO2` (stereo not given) yielded a cytotoxicity at 10 µM of 2.19%.
In the case of `CS(=O)(=O)c1ccc(CNC(=O)N2CCC(C(N)=O)CC2)cc1`, the cytotoxicity at 10 µM is reported as -3.78%.
`O=C(Cc1ccc2c(c1)OCCO2)NC1CC1` gave a cytotoxicity at 10 µM of -11.2%.
In the case of `O=C(Cc1ccc(F)c(Br)c1)NC1CCN(CC(F)F)CC1`, the cytotoxicity at 10 µM is reported as -22%.
`Cc1cn2c(n1)CCC(NC(=O)c1cc[nH]n1)C2` (stereo not given) gave a cytotoxicity at 10 µM of -8.06%.
For `O=C(NCc1nncn1-c1ccccc1)C1CCCCC1`, the cytotoxicity at 10 µM was -22.1%.
For `CCc1nc(C2CCCN2C(=O)CCCn2cncn2)no1` (stereo not given), the cytotoxicity at 10 µM was -11.4%.
For `CS(=O)(=O)N1CCC(NC(=O)COc2ccc(Cl)cc2)CC1`, the cytotoxicity at 10 µM was -4.05%.
With `Cc1cc(C)n(C2CCCN(C(=O)c3cc(C(N)=O)cs3)C2)n1` (stereo not given) the cytotoxicity at 10 µM was -11.4%.
Work on `CCc1n[nH]c(C2CN(C(=O)c3ccc4c(c3)COC4)CCO2)n1` (stereo not given) yielded a cytotoxicity at 10 µM of -1.63%.
Molecule `Cc1ccc(CN(CC(=O)N2CCOC(C)C2)C2CC2)cc1` (stereo not given) has a cytotoxicity at 10 µM of -11.9%.
`O=C(NCCC(=O)N1CCCc2ccccc21)c1c(F)cccc1F` gave a cytotoxicity at 10 µM of -14.5%.
Work on `CCc1nc(CN2CCCN(C(=O)COC)CC2)cs1` yielded a cytotoxicity at 10 µM of -18.9%.
With `COCCN1CCC2(COCCN(C(=O)Cc3cccs3)C2)C1` (stereo not given) the cytotoxicity at 10 µM was 4.29%.
For `CN(C)S(=O)(=O)N1CCC2(CC1)CC(Oc1ccccn1)CO2` (stereo not given), the cytotoxicity at 10 µM was -133%.
For `O=C(Nc1cccnc1)[C@H]1COC[C@H]2CN(C3CCCC3)C[C@H]21`, the cytotoxicity at 10 µM was -20.1%.
In the case of `Cc1occc1C(=O)N1CCC2(CCCN(Cc3cccs3)C2)C1` (stereo not given), the cytotoxicity at 10 µM is reported as 4.3%.
Work on `CS(=O)(=O)N1CCOCC2(CN(Cc3ccccn3)CCO2)C1` (stereo not given) yielded a cytotoxicity at 10 µM of 3.42%.
For `CCCS(=O)(=O)N1Cc2nccn2CC(CN(C)C)C1` (stereo not given), the cytotoxicity at 10 µM was -106%.
In the case of `O=C(c1ccnnc1)N1C[C@@H]2C[C@@H](c3nc(C4CC4)cs3)O[C@@H]2C1`, the cytotoxicity at 10 µM is reported as -124%.
In the case of `COc1cccc(-c2n[nH]cc2CNC2CCN(C(C)C)CC2)c1`, the cytotoxicity at 10 µM is reported as 0.353%.
With `COCCOCC(=O)N1C[C@@H]2CC[C@H]1CN(C1Cc3ccccc3C1)C2` the cytotoxicity at 10 µM was -9.04%.
For `CN(C)C(=O)N1C[C@H]2CC[C@@H](C1)N(S(=O)(=O)c1cccnc1)C2`, the cytotoxicity at 10 µM was -6.55%.
`O=C(CC1CCCC1)N1C[C@@H]2C[C@@H]1CN2` showed a cytotoxicity at 10 µM of -0.714%.
